In ChEMBL document CHEMBL2046387, “Discovery of Brain-Penetrant, Irreversible Kynurenine Aminotransferase II Inhibitors for Schizophrenia” (ACS Med Chem Lett, 2012):
pIC50: −log10 of the molar value. Activity calls are given as the source filed them. The rule behind the calls is not given here.

Tested on: not listed separately
Experiment: Drug level in Sprague-Dawley rat cerebrospinal fluid at 10 mg/kg, sc after 0.25 hrs
Type: ADME, organism-based
Parameters: dose 10 mg/kg, route subcutaneous
Settings: read-out: Drug uptake
How it was run: (§1)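 Rats dosed 10 mg/kg subcutaneously; drug levels measured in CSF and plasma/brain at 0.25 h post-dose; free levels derived using measured rat brain and plasma unbound fractions.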

SMILES | concentration at 0.25 h [µM]
N[C@H]1Cc2ccccc2N(O)C1=O | 4.06

Molecular target: T1, Kynurenine/alpha-aminoadipate aminotransferase, mitochondrial (Homo sapiens, UniProt Q8N5Z0)
Experiment: Ratio of Kinact to Ki for human recombinant KAT2 using L-kynurenine as substrate
Settings: not given
How it was run: (§2)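 Second-order rate constant kinact/Ki determined for human and rat KAT II; values are geometric or arithmetic means of at least three experiments (some n = 2).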
Target sequence in this assay (Q8N5Z0 30-425 limits assumed): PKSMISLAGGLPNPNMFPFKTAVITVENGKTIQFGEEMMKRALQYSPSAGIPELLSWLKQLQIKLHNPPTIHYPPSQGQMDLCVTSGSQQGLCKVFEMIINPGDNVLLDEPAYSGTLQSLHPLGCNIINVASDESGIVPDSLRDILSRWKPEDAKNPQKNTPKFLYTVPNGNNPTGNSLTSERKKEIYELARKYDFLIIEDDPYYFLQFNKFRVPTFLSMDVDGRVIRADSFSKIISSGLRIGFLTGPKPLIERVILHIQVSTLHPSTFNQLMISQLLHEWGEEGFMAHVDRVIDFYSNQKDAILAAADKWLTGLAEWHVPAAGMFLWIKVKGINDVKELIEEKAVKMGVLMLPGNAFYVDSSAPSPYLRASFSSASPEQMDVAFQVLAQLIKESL

SMILES | Ratio [M⁻¹ s⁻¹]
N[C@H]1Cc2c(Cl)cccc2N(O)C1=O | 9.5
COc1ccc2c(c1)N(O)C(=O)[C@@H](N)C2 | 31700
N[C@H]1Cc2cccc(Cl)c2N(O)C1=O | 42
N[C@H]1Cc2c(F)cccc2N(O)C1=O | 6680
N[C@H]1Cc2cccc(F)c2N(O)C1=O | 5310
N[C@H]1Cc2ccccc2N(O)C1=O | 18500
N[C@H]1Cc2cccc(C(F)(F)F)c2N(O)C1=O | 541
COc1cccc2c1C[C@H](N)C(=O)N2O | 1940
N[C@H]1Cc2cc(C(F)(F)F)ccc2N(O)C1=O | 15300
COc1cccc2c1N(O)C(=O)[C@@H](N)C2 | 21.3
N[C@H]1Cc2cc(Cl)ccc2N(O)C1=O | 19000
Cc1ccc2c(c1)N(O)C(=O)[C@@H](N)C2 | 33400
Cc1ccc2c(c1)C[C@H](N)C(=O)N2O | 11900
N[C@H]1Cc2ccc(Cl)cc2N(O)C1=O | 28300

Molecular target: Kynurenine--oxoglutarate transaminase 3 (Homo sapiens, UniProt Q6YP21)
Experiment: Inhibition of human KAT3
Settings: not given

Kynurenine--oxoglutarate transaminase 3, sequence (Q6YP21 whole entry): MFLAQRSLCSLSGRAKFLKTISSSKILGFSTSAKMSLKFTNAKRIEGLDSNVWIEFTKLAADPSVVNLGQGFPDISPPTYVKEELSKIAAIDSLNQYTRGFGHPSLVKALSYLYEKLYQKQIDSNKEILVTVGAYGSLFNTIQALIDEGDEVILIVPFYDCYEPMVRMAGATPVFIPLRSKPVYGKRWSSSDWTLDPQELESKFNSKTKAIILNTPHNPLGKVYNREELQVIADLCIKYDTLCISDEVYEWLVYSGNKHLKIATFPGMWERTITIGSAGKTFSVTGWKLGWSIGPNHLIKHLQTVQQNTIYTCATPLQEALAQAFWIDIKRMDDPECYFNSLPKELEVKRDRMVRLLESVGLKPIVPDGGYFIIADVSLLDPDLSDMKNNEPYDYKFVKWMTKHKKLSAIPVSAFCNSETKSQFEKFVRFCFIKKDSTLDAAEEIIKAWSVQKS

SMILES | pIC50
N[C@H]1Cc2ccccc2N(O)C1=O | 4.96

Tested on: not listed separately
Experiment: Fraction unbound in rat plasma at 1 uM by equilibrium dialysis method
Type: ADME, cell-free
Settings: not given

SMILES | fraction unbound at 1 µM
N[C@H]1Cc2ccccc2N(O)C1=O | 0.893

Molecular target: Kynurenine/alpha-aminoadipate aminotransferase, mitochondrial (Rattus norvegicus) (UniProt Q64602)
Experiment: Ratio of Kinact to Ki for rat recombinant KAT2 using L-kynurenine as substrate
Settings: not given
How it was run: as §2

Kynurenine/alpha-aminoadipate aminotransferase, mitochondrial (Rattus norvegicus), sequence (Q64602 30-425 limits assumed): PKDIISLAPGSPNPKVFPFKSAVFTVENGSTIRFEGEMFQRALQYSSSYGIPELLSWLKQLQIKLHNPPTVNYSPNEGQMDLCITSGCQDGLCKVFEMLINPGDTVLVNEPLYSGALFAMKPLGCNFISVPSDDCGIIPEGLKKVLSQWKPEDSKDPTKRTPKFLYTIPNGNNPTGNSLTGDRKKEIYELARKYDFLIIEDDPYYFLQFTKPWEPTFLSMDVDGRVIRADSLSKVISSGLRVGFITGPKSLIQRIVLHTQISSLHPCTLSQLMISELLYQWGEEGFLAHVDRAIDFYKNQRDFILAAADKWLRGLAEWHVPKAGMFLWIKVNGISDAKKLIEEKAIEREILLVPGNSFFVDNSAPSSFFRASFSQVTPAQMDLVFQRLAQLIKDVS

SMILES | Ratio [M⁻¹ s⁻¹]
COc1ccc2c(c1)N(O)C(=O)[C@@H](N)C2 | 1840
N[C@H]1Cc2cccc(F)c2N(O)C1=O | 57
N[C@H]1Cc2ccccc2N(O)C1=O | 573
N[C@H]1Cc2cc(C(F)(F)F)ccc2N(O)C1=O | 102
N[C@H]1Cc2cc(Cl)ccc2N(O)C1=O | 465
Cc1ccc2c(c1)N(O)C(=O)[C@@H](N)C2 | 590
Cc1ccc2c(c1)C[C@H](N)C(=O)N2O | 167
N[C@H]1Cc2ccc(Cl)cc2N(O)C1=O | 1170

Tested on: Plasma
Experiment: Free plasma concentration in Sprague-Dawley rat at 10 mg/kg, sc after 0.25 hrs
Type: ADME, organism-based
Parameters: dose 10 mg/kg, route subcutaneous
Settings: in vivo
How it was run: as §1

SMILES | Cp(f) [µM]
N[C@H]1Cc2ccccc2N(O)C1=O | 10.2

Tested on: Brain
Experiment: Free brain concentration in Sprague-Dawley rat at 10 mg/kg, sc after 0.25 hrs
Type: ADME, organism-based
Parameters: dose 10 mg/kg, route subcutaneous
Settings: in vivo
How it was run: as §1

SMILES | Drug uptake(free) [µM]
N[C@H]1Cc2ccccc2N(O)C1=O | 3.76

Tested on: Rattus norvegicus
Experiment: Reduction of […] level in freely moving Sprague-Dawley rat dialysates from prefrontal cortex at 10 mg/kg, sc after 1 hr by microdialysis analysis relative to control
Type: functional
Parameters: scale not given: the % may be the effect or the level left
Settings: route subcutaneous
How it was run: (§3)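 Freely moving rats given 10 mg/kg sc at time 0; KYNA in prefrontal cortex dialysates monitored over time by microdialysis; expressed as percent of each animal's basal KYNA, means ± SEM, n = 11–14 per group.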

SMILES | Activity [%]
N[C@H]1Cc2ccccc2N(O)C1=O | 50

Tested on: not listed separately
Experiment: Lipophilicity, log D of the compound
Type: physicochemical
Settings: octanol/water

SMILES | logD
N[C@H]1Cc2ccccc2N(O)C1=O | -0.7

Tested on: not listed separately
Experiment: Ratio of free drug level in plasma to brain in Sprague-Dawley rat at 10 mg/kg, sc after 0.25 hrs
Type: ADME, organism-based
Parameters: dose 10 mg/kg, route subcutaneous
Settings: in vivo
How it was run: (§4)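 Rat dosed 10 mg/kg sc; drug concentrations in plasma, brain and CSF measured at 0.25 h. Free plasma and free brain levels corrected using fraction unbound from rat plasma protein binding and brain binding assays. Exposure ratios taken from free plasma, free brain and CSF concentrations.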

SMILES | Ratio
N[C@H]1Cc2ccccc2N(O)C1=O | 2.7

Tested on: Rattus norvegicus
Experiment: Reduction of […] level in freely moving Sprague-Dawley rat dialysates from prefrontal cortex at 10 mg/kg, sc after 20 hrs by microdialysis analysis
Type: functional, organism-based
Parameters: dose 10 mg/kg
Settings: not given
How it was run: as §3

SMILES | Activity
N[C@H]1Cc2ccccc2N(O)C1=O | inactive

Tested on: not listed separately
Experiment: Ratio of free drug level in cerebrospinal fluid to brain in Sprague-Dawley rat at 10 mg/kg, sc after 0.25 hrs
Type: ADME, organism-based
Parameters: dose 10 mg/kg, route subcutaneous
Settings: in vivo
How it was run: as §4

SMILES | Ratio
N[C@H]1Cc2ccccc2N(O)C1=O | 1.1

Molecular target: Kynurenine/alpha-aminoadipate aminotransferase, mitochondrial (Rattus norvegicus, UniProt Q64602)
Experiment: Inhibition of rat recombinant KAT2 assessed as conversion of L-kynurenine into kynurenic acid after 15 to 20 hrs
Settings: not given
How it was run: (§5)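 Human and rat KAT II enzyme assays run with 30 nM enzyme; IC50 reported as geometric mean of at least three independent determinations (some n = 1 or 2).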

Kynurenine/alpha-aminoadipate aminotransferase, mitochondrial (Rattus norvegicus, UniProt Q64602), sequence (Q64602 whole entry): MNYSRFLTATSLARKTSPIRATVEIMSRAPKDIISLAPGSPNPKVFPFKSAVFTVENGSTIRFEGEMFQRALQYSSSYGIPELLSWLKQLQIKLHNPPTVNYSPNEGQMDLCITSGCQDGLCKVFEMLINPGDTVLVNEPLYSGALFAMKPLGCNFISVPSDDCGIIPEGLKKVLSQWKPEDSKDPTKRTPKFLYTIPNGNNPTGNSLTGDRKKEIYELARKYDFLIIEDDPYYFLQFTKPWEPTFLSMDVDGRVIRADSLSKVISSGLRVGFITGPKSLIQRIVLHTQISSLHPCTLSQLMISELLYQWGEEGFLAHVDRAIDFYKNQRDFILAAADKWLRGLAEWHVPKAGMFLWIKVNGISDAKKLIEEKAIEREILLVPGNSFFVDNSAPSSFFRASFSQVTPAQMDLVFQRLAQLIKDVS

SMILES | pIC50
N[C@H]1Cc2c(Cl)cccc2N(O)C1=O | < 5.10
COc1ccc2c(c1)N(O)C(=O)[C@@H](N)C2 | 6.86
Cc1cccc2c1C[C@H](N)C(=O)N2O | < 5.00
Cc1cccc2c1N(O)C(=O)[C@@H](N)C2 | < 5.00
N[C@H]1Cc2cccc(Cl)c2N(O)C1=O | < 5.00
N[C@H]1Cc2c(F)cccc2N(O)C1=O | 5.69
N[C@H]1Cc2cccc(F)c2N(O)C1=O | 6.20
N[C@H]1Cc2ccccc2N(O)C1=O | 6.58
N[C@H]1Cc2cccc(C(F)(F)F)c2N(O)C1=O | < 5.17
C[C@H]1c2ccccc2N(O)C(=O)[C@H]1N | < 5.88
COc1cccc2c1C[C@H](N)C(=O)N2O | < 5.31
CC1(N)Cc2ccccc2N(O)C1=O (configuration not stated) | < 5.00
N[C@H]1Cc2cc(C(F)(F)F)ccc2N(O)C1=O | 6.31
COc1cccc2c1N(O)C(=O)[C@@H](N)C2 | < 5.00
N[C@H]1Cc2cc(Cl)ccc2N(O)C1=O | 6.59
Cc1ccc2c(c1)N(O)C(=O)[C@@H](N)C2 | 6.43
N[C@H]1Cc2c(cccc2C(F)(F)F)N(O)C1=O | < 5.00
CON1C(=O)[C@@H](N)Cc2ccccc21 | < 5.00
N[C@@H]1Cc2ccccc2N(O)C1=O | 5.93
Cc1ccc2c(c1)C[C@H](N)C(=O)N2O | 6.40
N[C@H]1Cc2ccc(Cl)cc2N(O)C1=O | 6.93

Tested on: not listed separately
Experiment: Inhibition of human KAT4
Settings: not given

SMILES | pIC50
N[C@H]1Cc2ccccc2N(O)C1=O | < 4.30

Molecular target: T1, Kynurenine/alpha-aminoadipate aminotransferase, mitochondrial
Experiment: Inhibition of human recombinant KAT2 assessed as conversion of L-kynurenine into kynurenic acid after 15 to 20 hrs
Settings: not given
How it was run: as §5
Target sequence in this assay (Q8N5Z0 whole entry): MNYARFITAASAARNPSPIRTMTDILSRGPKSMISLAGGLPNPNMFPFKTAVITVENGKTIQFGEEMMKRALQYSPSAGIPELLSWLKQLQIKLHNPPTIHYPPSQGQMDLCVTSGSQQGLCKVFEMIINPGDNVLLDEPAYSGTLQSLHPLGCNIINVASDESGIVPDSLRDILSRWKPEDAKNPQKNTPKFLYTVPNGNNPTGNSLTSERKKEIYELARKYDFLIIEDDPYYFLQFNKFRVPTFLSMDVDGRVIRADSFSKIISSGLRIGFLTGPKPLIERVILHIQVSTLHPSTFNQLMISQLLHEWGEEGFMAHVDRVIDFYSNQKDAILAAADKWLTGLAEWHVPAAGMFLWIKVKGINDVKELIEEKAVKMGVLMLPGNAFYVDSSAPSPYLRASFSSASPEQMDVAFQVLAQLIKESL

SMILES | pIC50
N[C@H]1Cc2c(Cl)cccc2N(O)C1=O | 6.46
COc1ccc2c(c1)N(O)C(=O)[C@@H](N)C2 | 7.66
Cc1cccc2c1C[C@H](N)C(=O)N2O | 6.50
Cc1cccc2c1N(O)C(=O)[C@@H](N)C2 | 5.98
N[C@H]1Cc2cccc(Cl)c2N(O)C1=O | 6.60
N[C@H]1Cc2c(F)cccc2N(O)C1=O | 7.35
N[C@H]1Cc2cccc(F)c2N(O)C1=O | 7.40
N[C@H]1Cc2ccccc2N(O)C1=O | 7.64
N[C@H]1Cc2cccc(C(F)(F)F)c2N(O)C1=O | 6.76
COc1cccc2c1C[C@H](N)C(=O)N2O | 6.75
CC1(N)Cc2ccccc2N(O)C1=O (configuration not stated) | < 5.00
N[C@H]1Cc2cc(C(F)(F)F)ccc2N(O)C1=O | 7.54
COc1cccc2c1N(O)C(=O)[C@@H](N)C2 | 6.24
N[C@H]1Cc2cc(Cl)ccc2N(O)C1=O | 7.44
Cc1ccc2c(c1)N(O)C(=O)[C@@H](N)C2 | 7.43
N[C@H]1Cc2c(cccc2C(F)(F)F)N(O)C1=O | < 5.00
CON1C(=O)[C@@H](N)Cc2ccccc21 | < 5.00
N[C@H]1Cc2ccccc2NC1=O | < 5.00
N[C@@H]1Cc2ccccc2N(O)C1=O | 6.66
Cc1ccc2c(c1)C[C@H](N)C(=O)N2O | 7.52
N[C@H]1Cc2ccc(Cl)cc2N(O)C1=O | 7.54

Tested on: not listed separately
Experiment: Fraction unbound in rat brain at 1 uM by equilibrium dialysis method
Type: ADME, tissue-based
Settings: not given

SMILES | fraction unbound at 1 µM
N[C@H]1Cc2ccccc2N(O)C1=O | 0.393

Molecular target: T2, Kynurenine--oxoglutarate transaminase 1 (Homo sapiens, UniProt Q16773)
T2 sequence (Q16773 whole entry): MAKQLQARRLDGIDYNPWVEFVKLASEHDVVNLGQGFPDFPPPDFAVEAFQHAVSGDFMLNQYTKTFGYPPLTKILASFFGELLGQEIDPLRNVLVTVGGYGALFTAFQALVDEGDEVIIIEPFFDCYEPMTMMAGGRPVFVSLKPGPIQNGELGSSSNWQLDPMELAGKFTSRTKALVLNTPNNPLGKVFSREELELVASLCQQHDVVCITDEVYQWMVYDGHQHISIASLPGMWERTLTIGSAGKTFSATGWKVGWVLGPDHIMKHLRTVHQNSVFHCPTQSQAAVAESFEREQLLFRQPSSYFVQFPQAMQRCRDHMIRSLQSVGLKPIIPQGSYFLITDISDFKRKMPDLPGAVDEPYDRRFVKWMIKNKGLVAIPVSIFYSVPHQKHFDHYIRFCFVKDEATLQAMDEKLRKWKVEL
Experiment: Inhibition of human KAT1
Settings: not given

SMILES | pIC50
N[C@H]1Cc2ccccc2N(O)C1=O | 4.66
